Active and inactive are the calls of the source. No cut-off for these calls is given here.
Key:
[1] = Inhibition of YopE in Yersinia pseudotuberculosis YPIII PIB102-Elux measured after 3 hrs 15 mins by luminescent reporter-gene assay
Procedure, shortened: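 Strain was grown on LB agar with 25 μg/mL chloramphenicol for 48 h at 26 °C, then in BHI with chloramphenicol for 12−16 h at 26 °C. It was diluted to OD620 0.2, then 1 in 4 into Ca2+-depleted BHI (5 mM EGTA, 20 mM MgCl2). Compounds were tested at 10–100 μM. Incubation was 1 h at 26 °C, 3 h at 37 °C, then 15 min at 26 °C. Luminescence was read after adding 0.1% decanal, and IC50 was interpolated from dose–response.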

[2] = Inhibition of YopH in Yersinia pseudotuberculosis YPIII PIB102-Elux using p-nitrophenyl phosphate as substrate measured after 3 hrs 15 mins by phosphatase enzyme assay
Procedure, shortened: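 Same YopE-reporter culture and incubation, with Ca2+-depleted BHI and compounds at 10–100 μM. Before decanal addition, an aliquot went into pNPP (12.5 mM in 20 mM MES pH 5.0, 0.8 mM DTT). This was incubated 15 min at 37 °C, stopped with NaOH and read at 405 nm. IC50 was interpolated from dose–response curves. Bacteria in BHI with 2.5 mM Ca2+ were the negative control.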

[3] = system: Yersinia pseudotuberculosis YPIII; assay: Antimicrobial activity against Yersinia pseudotuberculosis YPIII PIB102-Elux at 364 uM by spectrophotometry; assay type: functional

Row | Compound | IC50 [1] [µM] | IC50 [2] [µM] | Activity [3]
1 | CN[C@@H]1[C@H](O[C@H]2[C@H](O[C@H]3[C@H](O)[C@@H](O)[C@H](N=C(N)N)[C@@H](O)[C@@H]3N=C(N)N)O[C@@H](C)[C@]2(O)C=O)O[C@@H](CO)[C@H](O)[C@H]1O [STREPTOMYCIN] | 38 | 31 | 
2 | OC[C@H]1O[C@@H](Oc2cc3c4c(c2)[C@@H]([C@@H]2c5cc(O)cc6c5[C@@H](c5cc(O)cc(O)c5[C@H]2c2ccc(O)cc2)[C@H](c2ccc(O)cc2)O6)[C@H](c2ccc(O)cc2)c2c(O)cc(O)cc2[C@H]4[C@H](c2ccc(O)cc2)O3)[C@H](O)[C@@H](O)[C@@H]1O [VATALBINOSIDE A] | 12.5 | 4.5 | inactive
3 | Oc1ccc([C@@H]2c3c(O)cc(O)cc3[C@@H]3c4c(cc(O)cc4[C@H]2[C@@H]2c4cc(O)cc5c4[C@@H](c4cc(O)cc(O)c4[C@H]2c2ccc(O)cc2)[C@H](c2ccc(O)cc2)O5)O[C@H]3c2ccc(O)cc2)cc1 | 8.8 | 2.9 | inactive
4 | Oc1ccc([C@@H]2c3c(O)cc(O)cc3[C@@H]3c4c(cc(O)c5c4[C@@H]2[C@H](c2ccc(O)cc2)[C@H]5c2cc(O)cc4c2[C@@H](c2cc(O)cc(O)c2)[C@H](c2ccc(O)cc2)O4)O[C@H]3c2ccc(O)cc2)cc1 [Vaticanol B] | 9.9 | 3.3 | 
